# Reference: paper PMC6519384 (Andrology, 2018)
# Legend:
# blood esterases = experiment: Ex vivo addition of TU to blood in different blood collection tubes; format: in vitro ADME, human
# Summary of the method: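 Venous blood from hypogonadal or healthy men is aliquoted (2 mL) into duplicate plain or inhibitor-containing tubes. TU in methanol (≤1% methanol) is added to 30–1000 ng/mL final, then held 30/60 min at 4 °C or RT before centrifugation. T is extracted with ethyl acetate:hexane (3:2) and measured by LC‑MS/MS (m/z 289.2/109.0, D2‑T internal standard). Results are % difference vs the average plain tube with no ester added.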
# [1] = TU added to serum with increasing NaF, T measured; format: in vitro ADME, human; details: 500 ng/mL TU added to two serum samples or an aqueous solution
# [2] = Single oral dose of 316 mg TU in hypogonadal men; format: in vivo, human; details: TU concentrations below 15 ng/mL; oral 316 mg TU
# Summary of the method: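 Eight hypogonadal men received one 316 mg oral TU dose in a self‑emulsifying system just before a meal. Blood was drawn at −30 and 0 min, then hourly for 12 h, into plain and NaF‑EDTA tubes. T was measured by LC‑MS/MS after ethyl acetate:hexane (3:2) extraction. The % difference in T between tube types was plotted against the matching average TU, with regression.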
# [3] = TU 300 ng/mL, K2EDTA (1.8 mg/mL) tube, 30 min 4 °C, Experiment 2
# [4] = TU 300 ng/mL, K2EDTA (1.8 mg/mL) tube, 60 min 4 °C, Experiment 2
# [5] = TU 300 ng/mL, K2EDTA (1.8 mg/mL) tube, 60 min RT, Experiment 2
# [6] = TU 300 ng/mL, NaF (1.5 mg/mL) + Na2EDTA (3 mg/mL) tube, 60 min RT, Experiment 2
# [7] = TU 300 ng/mL, NaF (5 mg/mL) + K2Oxalate (4 mg/mL) tube, 60 min RT, Experiment 2
# [8] = TU 300 ng/mL, NaF (15 mg/mL) tube, 30 min 4 °C, Experiment 1
# [9] = TU 300 ng/mL, NaF (15 mg/mL) tube, 30 min RT, Experiment 1
# [10] = TU 300 ng/mL, P800 tube, 30 min 4 °C, Experiment 2
# [11] = TU 300 ng/mL, P800 tube, 60 min 4 °C, Experiment 2
# [12] = TU 300 ng/mL, P800 tube, 60 min RT, Experiment 2
# [13] = TU 300 ng/mL, Plain tube, 30 min 4 °C, Experiment 1
# [14] = TU 300 ng/mL, Plain tube, 30 min RT, Experiment 1
# [15] = TU 300 ng/mL, P‐800 tube, 30 min 4 °C, Experiment 1
# [16] = TU 300 ng/mL, P‐800 tube, 30 min RT, Experiment 1
# [17] = TU 600 ng/mL, K2EDTA (1.8 mg/mL) tube, 30 min 4 °C, Experiment 2
# [18] = TU 600 ng/mL, K2EDTA (1.8 mg/mL) tube, 60 min 4 °C, Experiment 2
# [19] = TU 600 ng/mL, K2EDTA (1.8 mg/mL) tube, 60 min RT, Experiment 2
# [20] = TU 600 ng/mL, NaF (1.5 mg/mL) + Na2EDTA (3 mg/mL) tube, 60 min RT, Experiment 2
# [21] = TU 600 ng/mL, NaF (5 mg/mL) + K2Oxalate (4 mg/mL) tube, 60 min RT, Experiment 2
# [22] = TU 600 ng/mL, NaF (15 mg/mL) tube, 30 min 4 °C, Experiment 1
# [23] = TU 600 ng/mL, NaF (15 mg/mL) tube, 30 min RT, Experiment 1
# [24] = TU 600 ng/mL, P800 tube, 30 min 4 °C, Experiment 2
# [25] = TU 600 ng/mL, P800 tube, 60 min 4 °C, Experiment 2
# [26] = TU 600 ng/mL, P800 tube, 60 min RT, Experiment 2
# [27] = TU 600 ng/mL, Plain tube, 30 min 4 °C, Experiment 1
# [28] = TU 600 ng/mL, Plain tube, 30 min 4 °C, Experiment 2
# [29] = TU 600 ng/mL, Plain tube, 30 min RT, Experiment 1
# [30] = TU 600 ng/mL, Plain tube, 60 min 4 °C, Experiment 2
# [31] = TU 600 ng/mL, Plain tube, 60 min RT, Experiment 2
# [32] = TU 600 ng/mL, P‐800 tube, 30 min 4 °C, Experiment 1
# [33] = TU 600 ng/mL, P‐800 tube, 30 min RT, Experiment 1
structure (smiles),measurement,setting,value
"CCCCCCCCCCC(=O)O[C@H]1CC[C@H]2[C@@H]3CCC4=CC(=O)CC[C@]4(C)[C@H]3CC[C@]12C [TU, testosterone undecanoate]",% difference vs. no TU added,blood esterases; [3],+20.5%
same,Measured T,blood esterases; [3],534.5 ng/dL
same,% difference vs. no TU added,blood esterases; [4],+14.7%
same,Measured T,blood esterases; [4],521.5 ng/dL
same,% difference vs. no TU added,blood esterases; [5],+129.7%
same,Measured T,blood esterases; [5],1105.0 ng/dL
same,% difference vs. no TU added,blood esterases; [6],+57.5%
same,Measured T,blood esterases; [6],705.0 ng/dL
same,% difference vs. no TU added,blood esterases; [7],+79.5%
same,Measured T,blood esterases; [7],717.0 ng/dL
same,% difference vs. no TU added,blood esterases; [8],−0.6%
same,Measured T,blood esterases; [8],269.5 ng/dL
same,% difference vs. no TU added,blood esterases; [9],+16.4%
same,Measured T,blood esterases; [9],301.5 ng/dL
same,% difference vs. no TU added,blood esterases; [10],+13.1%
same,Measured T,blood esterases; [10],492.5 ng/dL
same,% difference vs. no TU added,blood esterases; [11],+3.3%
same,Measured T,blood esterases; [11],491.5 ng/dL
same,% difference vs. no TU added,blood esterases; [12],+100.9%
same,Measured T,blood esterases; [12],860.0 ng/dL
same,% difference vs. no TU added,blood esterases; [13],+17.9%
same,Measured T,blood esterases; [13],412.0 ng/dL
same,Measured T,"blood esterases; TU 300 ng/mL, Plain tube, 30 min 4 °C, Experiment 2",624.5 ng/dL
same,% difference vs. no TU added,blood esterases; [14],+43.1%
same,Measured T,blood esterases; [14],505.0 ng/dL
same,Measured T,"blood esterases; TU 300 ng/mL, Plain tube, 60 min 4 °C, Experiment 2",741.5 ng/dL
same,Measured T,"blood esterases; TU 300 ng/mL, Plain tube, 60 min RT, Experiment 2",984.0 ng/dL
same,% difference vs. no TU added,blood esterases; [15],+18.7%
same,Measured T,blood esterases; [15],384.0 ng/dL
same,% difference vs. no TU added,blood esterases; [16],+41.7%
same,Measured T,blood esterases; [16],467.0 ng/dL
same,% difference vs. no TU added,blood esterases; [17],+21.6%
same,Measured T,blood esterases; [17],539.5 ng/dL
same,% difference vs. no TU added,blood esterases; [18],+47.3%
same,Measured T,blood esterases; [18],669.5 ng/dL
same,% difference vs. no TU added,blood esterases; [19],+266.9%
same,Measured T,blood esterases; [19],1765.0 ng/dL
same,% difference vs. no TU added,blood esterases; [20],+176.0%
same,Measured T,blood esterases; [20],1235.0 ng/dL
same,% difference vs. no TU added,blood esterases; [21],+171.6%
same,Measured T,blood esterases; [21],1085.0 ng/dL
same,% difference vs. no TU added,blood esterases; [22],+24.2%
same,Measured T,blood esterases; [22],336.5 ng/dL
same,% difference vs. no TU added,blood esterases; [23],+39.0%
same,Measured T,blood esterases; [23],360.0 ng/dL
same,% difference vs. no TU added,blood esterases; [24],+18.3%
same,Measured T,blood esterases; [24],515.0 ng/dL
same,% difference vs. no TU added,blood esterases; [25],+22.3%
same,Measured T,blood esterases; [25],582.0 ng/dL
same,% difference vs. no TU added,blood esterases; [26],+222.4%
same,Measured T,blood esterases; [26],1380.0 ng/dL
same,% difference vs. no TU added,blood esterases; [27],+30.3%
same,Measured T,blood esterases; [27],455.5 ng/dL
same,% difference vs. no TU added,blood esterases; [28],+23.7%
same,Measured T,blood esterases; [28],541.0 ng/dL
same,% difference vs. no TU added,blood esterases; [29],+130.6%
same,Measured T,blood esterases; [29],814.0 ng/dL
same,% difference vs. no TU added,blood esterases; [30],+88.8%
same,Measured T,blood esterases; [30],794.0 ng/dL
same,% difference vs. no TU added,blood esterases; [31],+271.8%
same,Measured T,blood esterases; [31],1515.0 ng/dL
same,% difference vs. no TU added,blood esterases; [32],+15.8%
same,Measured T,blood esterases; [32],374.5 ng/dL
same,% difference vs. no TU added,blood esterases; [33],+95.1%
same,Measured T,blood esterases; [33],643.0 ng/dL
same,T measured,"blood esterases; TU added 30 ng/mL, blood from four hypogonadal men, plain tubes, baseline serum T 26.0 ± 6.2 ng/dL",48.9 ± 5.1 ng/dL
same,Increase in measured T from baseline,"blood esterases; highest TU concentration (1000 ng/mL), blood from hypogonadal men, plain tubes",≤ 22 fold
same,Reduction of overestimation of T by collecting blood into NaF tubes,blood esterases; increasing amounts of TU added to blood,30–85%
same,Overestimation of measured T levels,"blood esterases; increasing amounts of TU added to plain tubes, Table 3, Experiments 1 and 2",+24 to 272%
same,Measured T levels after incubation with different amounts of NaF,[1],did not increase
same,Mean difference in T concentrations between plain and NaF‐EDTA tubes,[2],~0%
